Test results: ChEMBL document CHEMBL1148376, “Synthesis, monoamine transporter binding properties, and behavioral pharmacology of a series of 3beta-(substituted phenyl)-2beta-(3'-substituted isoxazol-5-yl)tropanes” (J Med Chem, 2004)

Legend:
[1] = target: T1, Norepinephrine transporter (Rattus norvegicus, UniProt Q9WTR4); assay: Inhibition of norepinephrine transporter (NET) determined using [3H]nisoxetine radioligand.
How it was run: (§1)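 Competition binding at the NET with 0.5 nM [3H]nisoxetine (final concentration). Other procedures follow earlier published methods.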

Rattus norvegicus [2] = assay: Drug discrimination effect of compound in rats, expressed as percent of rats choosing the cocaine lever at dose 1 mg/kg (ip); assay type: functional
Mus musculus [3] = species on record: Mus musculus; assay: Effective dose for locomotor activity in mice in the peak hour.; assay type: functional
Mus musculus [4] = assay: Percent change from vehicle in locomotor activity in mice at 10 mg/kg (ip) in 2 h; assay type: functional
[5] = target: T2, Sodium-dependent serotonin transporter (Rattus norvegicus, UniProt P31652); assay: Binding affinity towards serotonin transporter 5-HTT was determined using [3H]paroxetine radioligand.
T2 sequence (P31652 whole entry): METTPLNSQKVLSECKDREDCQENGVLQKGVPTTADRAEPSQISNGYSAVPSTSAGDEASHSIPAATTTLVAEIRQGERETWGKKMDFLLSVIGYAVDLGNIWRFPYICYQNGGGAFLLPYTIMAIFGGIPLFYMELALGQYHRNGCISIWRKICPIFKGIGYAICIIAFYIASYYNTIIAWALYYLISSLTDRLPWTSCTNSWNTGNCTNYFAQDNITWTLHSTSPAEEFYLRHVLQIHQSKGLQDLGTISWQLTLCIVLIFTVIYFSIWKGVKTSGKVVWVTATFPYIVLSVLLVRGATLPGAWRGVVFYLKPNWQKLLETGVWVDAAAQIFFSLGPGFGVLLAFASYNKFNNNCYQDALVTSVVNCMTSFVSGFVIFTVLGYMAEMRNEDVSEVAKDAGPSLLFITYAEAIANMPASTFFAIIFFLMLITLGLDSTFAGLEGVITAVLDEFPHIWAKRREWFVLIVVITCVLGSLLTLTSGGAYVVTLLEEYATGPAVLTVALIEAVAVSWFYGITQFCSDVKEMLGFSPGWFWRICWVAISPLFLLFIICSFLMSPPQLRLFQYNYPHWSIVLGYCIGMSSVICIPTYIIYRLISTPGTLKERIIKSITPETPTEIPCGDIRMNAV
How it was run: (§2)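 Competition binding at the 5-HTT with 0.2 nM [3H]paroxetine (final concentration). Other procedures follow earlier published methods.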

[6] = target: T1, Norepinephrine transporter; assay: Binding affinity towards norepinephrine transporter was determined using [3H]nisoxetine radioligand.; how it was run: as §1
[7] = target: Sodium-dependent dopamine transporter (Rattus norvegicus, UniProt P23977); assay: Inhibitory concentration required to inhibit dopamine transporter DAT was determined by using [3H]WIN-35428 radioligand
Sequence of Sodium-dependent dopamine transporter (P23977 whole entry): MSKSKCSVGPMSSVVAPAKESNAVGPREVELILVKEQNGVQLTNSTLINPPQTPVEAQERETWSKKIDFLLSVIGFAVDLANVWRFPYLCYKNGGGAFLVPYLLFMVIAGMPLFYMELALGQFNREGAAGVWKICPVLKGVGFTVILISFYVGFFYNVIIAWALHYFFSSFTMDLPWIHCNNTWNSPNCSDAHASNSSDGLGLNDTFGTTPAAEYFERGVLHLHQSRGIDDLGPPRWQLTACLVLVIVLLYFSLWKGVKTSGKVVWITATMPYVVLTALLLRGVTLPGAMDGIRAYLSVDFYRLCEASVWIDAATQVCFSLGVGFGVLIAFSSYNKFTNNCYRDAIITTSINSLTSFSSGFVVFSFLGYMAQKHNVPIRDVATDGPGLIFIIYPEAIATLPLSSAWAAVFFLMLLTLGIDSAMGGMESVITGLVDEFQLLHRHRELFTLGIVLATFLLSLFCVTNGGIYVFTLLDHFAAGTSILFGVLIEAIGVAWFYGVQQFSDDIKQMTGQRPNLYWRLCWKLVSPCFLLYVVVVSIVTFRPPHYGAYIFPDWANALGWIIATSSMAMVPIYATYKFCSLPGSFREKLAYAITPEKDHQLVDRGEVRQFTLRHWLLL
How it was run: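 Competition binding at the DAT with 0.5 nM [3H]WIN35,428 (final concentration). Other procedures follow earlier published methods.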

[8] = target: T2, Sodium-dependent serotonin transporter; assay: Inhibitory concentration required to inhibit serotonin transporter 5-HTT was determined by using [3H]paroxetine radioligand; how it was run: as §2
Rattus norvegicus [9] = assay: Drug discrimination effect of compound in rats, expressed as percent of rats choosing the cocaine lever at dose 3 mg/kg (ip); assay type: functional
Mus musculus [10] = assay: Percent change locomotor activity in mice at 1 mg/kg i.p. in 3 h.; assay type: functional; conditions: route intraperitoneal
How it was run: (§3)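 Mice habituated 1/2 h to photocell activity chambers, then injected ip with compound homogenized in 0.5% methyl cellulose (10 mL/kg); vehicle controls; N = 5 or 6 per dose. Photobeam interruptions recorded in 10-min bins for 4 h, grouped into 1-h bins; one-way ANOVA with Newman-Keuls post hoc test (p < 0.05).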

Mus musculus [11] = assay: Percent change from vehicle in locomotor activity in mice at 10 mg/kg (ip) in 4 h; assay type: functional
Mus musculus [12] = assay: Percent change from vehicle in locomotor activity in mice at 10 mg/kg (ip) in 1 h; assay type: functional
Mus musculus [13] = assay: Percent change in locomotor activity in mice at 3 mg/kg i.p. in 4 h.; assay type: functional; conditions: route intraperitoneal; how it was run: as §3
Mus musculus [14] = assay: Percent change in locomotor activity in mice at 1 mg/kg i.p. in 4 h.; assay type: functional; conditions: route intraperitoneal; how it was run: as §3
Rattus norvegicus [15] = assay: Drug discrimination effect of compound in rats, expressed as percent of rats choosing the cocaine lever at dose 5.6 mg/kg (ip); assay type: functional
Mus musculus [16] = assay: Percent change in locomotor activity in mice at 3 mg/kg i.p. in 3 h.; assay type: functional; conditions: route intraperitoneal; how it was run: as §3
Rattus norvegicus [17] = assay: Drug discrimination effect of compound in rats, expressed as percent of rats choosing the cocaine lever at dose 10 mg/kg (ip); assay type: functional
Mus musculus [18] = assay: Percent change in locomotor activity in mice at 1 mg/kg i.p. in 1 h.; assay type: functional; conditions: route intraperitoneal
Mus musculus [19] = assay: Percent change from vehicle in locomotor activity in mice at 10 mg/kg (ip) in 3 h; assay type: functional
Mus musculus [20] = species on record: Mus musculus; assay: Hour 1 ratio to cocaine was determined for locomotor activity in mice; assay type: functional
Mus musculus [21] = assay: Percent change in locomotor activity in mice at 1 mg/kg i.p. in 2 h.; assay type: functional; conditions: route intraperitoneal; how it was run: as §3
Mus musculus [22] = assay: Percent change in locomotor activity in mice at 3 mg/kg i.p. in 1 h.; assay type: functional; conditions: route intraperitoneal; how it was run: as §3
Mus musculus [23] = assay: Percent change in locomotor activity in mice at 3 mg/kg i.p. in 2 h.; assay type: functional; conditions: route intraperitoneal; how it was run: as §3
Mus musculus [24] = assay: Percent change from vehicle in locomotor activity in mice at 0.3 mg/kg (ip) in 2 h; assay type: functional
Mus musculus [25] = assay: Percent change from vehicle in locomotor activity in mice at 0.3 mg/kg (ip) in 4 h; assay type: functional
Mus musculus [26] = assay: Percent change from vehicle in locomotor activity in mice at 0.3 mg/kg (ip) in 3 h; assay type: functional
Rattus norvegicus [27] = assay: Drug discrimination effect of compound in rats, expressed as percent of rats choosing the cocaine lever at dose 1.7 mg/kg (ip); assay type: functional
Mus musculus [28] = assay: Percent change from vehicle in locomotor activity in mice at 0.3 mg/kg (ip) in 1 h; assay type: functional
Rattus norvegicus [29] = assay: Effective dose for drug discrimination effect in rat (ip); assay type: functional
How it was run: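 Cocaine-trained rat drug discrimination, FR10, 10-min sessions. Compound in 0.5% methyl cellulose given ip 15 min before session, usually to 7-8 rats per dose. Doses were raised from ≤20% to ≥80% cocaine-lever choice, capped at 30 mg/kg, >50% loss of pressing, or side effects.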

T1 sequence (Q9WTR4 whole entry): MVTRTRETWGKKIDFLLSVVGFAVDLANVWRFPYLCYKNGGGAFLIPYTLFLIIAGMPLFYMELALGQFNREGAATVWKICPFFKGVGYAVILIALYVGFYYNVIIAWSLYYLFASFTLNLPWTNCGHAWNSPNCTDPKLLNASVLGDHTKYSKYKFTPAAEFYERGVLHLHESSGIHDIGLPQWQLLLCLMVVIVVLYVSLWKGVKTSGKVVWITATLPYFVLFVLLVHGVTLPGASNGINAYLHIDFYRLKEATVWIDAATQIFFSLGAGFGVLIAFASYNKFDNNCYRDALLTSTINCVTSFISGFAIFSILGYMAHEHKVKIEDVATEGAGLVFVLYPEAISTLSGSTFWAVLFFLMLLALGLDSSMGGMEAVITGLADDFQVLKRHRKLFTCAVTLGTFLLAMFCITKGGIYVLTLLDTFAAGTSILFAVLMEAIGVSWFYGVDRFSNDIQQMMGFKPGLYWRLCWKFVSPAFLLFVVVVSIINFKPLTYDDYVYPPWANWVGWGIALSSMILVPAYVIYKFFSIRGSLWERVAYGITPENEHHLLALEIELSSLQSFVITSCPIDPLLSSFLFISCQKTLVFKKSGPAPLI

| Compound | IC50 [1] [nM] | ED50 (Mus musculus [3]) [mg/kg] | Change (Mus musculus [4]) [%] | Ki [5] [nM] | Ki [6] [nM] | IC50 [7] [nM] | IC50 [8] [nM] | Drug discrimination effect (Rattus norvegicus [9]) [%] | Change (Mus musculus [10]) [%] | Change (Mus musculus [11]) [%] | Change (Mus musculus [12]) [%] | Change (Mus musculus [13]) [%] | Change (Mus musculus [14]) [%] | Drug discrimination effect (Rattus norvegicus [15]) [%] | Change (Mus musculus [16]) [%] | Change (Mus musculus [18]) [%] | Ratio (Mus musculus [20]) | Change (Mus musculus [21]) [%] | Change (Mus musculus [22]) [%] | Change (Mus musculus [23]) [%] | other results |
| --- | --- | --- | --- | --- | --- | --- | --- | --- | --- | --- | --- | --- | --- | --- | --- | --- | --- | --- | --- | --- | --- |
| COc1ccc(-c2cc(C3C(c4ccc(Cl)cc4)CC4CCC3N4C)on2)cc1 (stereo not drawn) | 762 | 3.7 | 1337 | 535 | 454 | 1.57 | 5880 | 0 | 101 | 2120 | 521 | 335 | -21 | 43 | 662 | 0 | 1.2 | 51 | 197 | 481 | Drug discrimination effect (Rattus norvegicus [2]): 0%; Drug discrimination effect (Rattus norvegicus [17]): 50%; Change (Mus musculus [19]): 2830% |
| CC(C)c1cc(C2C(c3ccc(Cl)cc3)CC3CCC2N3C)on1 (stereo not drawn) | 954 | 0.8 | – | 211 | 575 | 1.19 | 2320 | 63 | 188 | – | – | 1745 | -2 | – | 680 | 370 | 1.9 | 632 | 876 | 995 | Drug discrimination effect (Rattus norvegicus [2]): 13%; Change (Mus musculus [24]): 41%; Change (Mus musculus [25]): -39%; Change (Mus musculus [26]): -21%; Drug discrimination effect (Rattus norvegicus [27]): 25%; Change (Mus musculus [28]): 34% |
| CN1C2CCC1C(C(=O)Oc1ccccc1)C(c1ccc(Cl)cc1)C2 (stereo not drawn) | 2340 | – | – | 1780 | 213 | – | 2960 | – | – | – | – | – | – | – | – | – | – | – | – | – | – |
| CN1C2CCC1C(c1cc(C(C)(C)C)no1)C(c1ccc(Cl)cc1)C2 (stereo not drawn) | 6320 | 4 | 769 | 3350 | 3810 | 7.31 | 36800 | 50 | 135 | 229 | 388 | -29 | 33 | 88 | 206 | 41 | 0.9 | 103 | 112 | 204 | Drug discrimination effect (Rattus norvegicus [2]): 0%; ED50 (Rattus norvegicus [29]): 3.04 mg/kg; Drug discrimination effect (Rattus norvegicus [17]): 83%; Change (Mus musculus [19]): 1272% |
| Cc1ccc(C2CC3CCC(C2c2cc(-c4ccccc4)no2)N3C)cc1 (stereo not drawn) | 398 | 2.5 | 663 | 465 | 239 | 1.58 | 5110 | 0 | 89 | 141 | 526 | 329 | 154 | 75 | 283 | 48 | 1.2 | 139 | 244 | 369 | ED50 (Rattus norvegicus [29]): 4.88 mg/kg; Drug discrimination effect (Rattus norvegicus [17]): 86%; Change (Mus musculus [19]): 363% |
| Cc1ccc(C2CC3CCC(C2c2cc(C(C)(C)C)no2)N3C)cc1 (stereo not drawn) | 3330 | – | – | 26000 | 1820 | 26 | 295000 | – | – | – | – | – | – | – | – | – | – | – | – | – | – |
| CN1C2CC[C@@H]1C[C@H](c1ccc(Cl)cc1)C2c1cc(-c2ccccc2)no1 (stereo partly drawn) | 2420 | 3.4 | 402 | 305 | 220 | – | 504 | 29 | 45 | 924 | 513 | 378 | 76 | 63 | 377 | 11 | 1.1 | 27 | 331 | 456 | ED50 (Rattus norvegicus [29]): 4.73 mg/kg; Drug discrimination effect (Rattus norvegicus [17]): 75%; Change (Mus musculus [19]): 485% |
| CN1C2CCC1C(c1cc(-c3ccc(F)cc3)no1)C(c1ccc(Cl)cc1)C2 (stereo not drawn) | 918 | 2.8 | 832 | 660 | 553 | 1.86 | 7260 | 13 | -77 | 767 | 729 | 392 | 37 | 43 | 479 | -26 | 1.6 | 38 | 271 | 463 | Drug discrimination effect (Rattus norvegicus [17]): 63%; Change (Mus musculus [19]): 514% |
| Cc1ccc(-c2cc(C3C(c4ccc(Cl)cc4)CC4CCC3N4C)on2)cc1 (stereo not drawn) | 1710 | 3.9 | 1034 | 522 | 1030 | 4.09 | 5740 | 14 | -49 | 493 | 308 | 119 | 170 | 50 | 265 | 8 | 0.7 | 44 | 23 | 153 | Drug discrimination effect (Rattus norvegicus [2]): 14%; ED50 (Rattus norvegicus [29]): 5.95 mg/kg; Drug discrimination effect (Rattus norvegicus [17]): 88%; Change (Mus musculus [19]): 1024% |
| CN1C2CCC1C(c1cc(-c3ccc(Cl)cc3)no1)C(c1ccc(Cl)cc1)C2 (stereo not drawn) | 5290 | 3.6 | 612 | – | 3790 | 6.42 | > 76000 | 13 | 74 | 1372 | 166 | 389 | 39 | 0 | 298 | 15 | 0.4 | 19 | 59 | 237 | Drug discrimination effect (Rattus norvegicus [2]): 0%; Drug discrimination effect (Rattus norvegicus [17]): 50%; Change (Mus musculus [19]): 838% |
| Cc1ccc(C2CC3CCC(C2c2cc(C(C)C)no2)N3C)cc1 (stereo not drawn) | 2520 | 4.7 | 532 | 3900 | 1550 | 4.5 | 42900 | 25 | -20 | 576 | 637 | 70 | 24 | 67 | 207 | -1 | 0.9 | 29 | 329 | 241 | ED50 (Rattus norvegicus [29]): 4.63 mg/kg; Drug discrimination effect (Rattus norvegicus [17]): 86%; Change (Mus musculus [19]): 765% |
| Cc1ccc(C2CC3CCC(C2C(=O)OC(C)C)N3C)cc1 (stereo not drawn) | 6090 | – | – | 1160 | 554 | – | 1930 | – | – | – | – | – | – | – | – | – | – | – | – | – | – |
